ChEMBL document CHEMBL4622936, “Discovery of the potent non-steroidal glucocorticoid receptor modulator BAY 1003803 as clinical candidate” (Bioorg Med Chem Lett, 2020)

Columns and labels:
THP-1 [1] = test: Immunomodulatory activity in human THP1 cells assessed as reduction in LPS-induced IL-8 production relative to control; type: functional
[2] = Lipophilicity, logP of compound; type: physicochemical; settings: octanol/water
[3] = Inhibition of collagenase (unknown origin) transfected in human HeLa cells by luciferase reporter gene assay; type: cell-based
THP-1 [4] = test: Immunomodulatory activity in human THP1 cells assessed as reduction in LPS-induced IL-8 production; type: functional, cell-based
How it was run: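 Human promyeloid THP-1 cells were stimulated with lipopolysaccharide to induce IL-8 synthesis, and inhibition of IL-8 production by the test compound was measured.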

HeLa = test: Inhibition of collagenase (unknown origin) transfected in human HeLa cells by luciferase reporter gene assay relative to control; type: cell-based
PBMC [5] = test: Inhibition of PHA-induced IL2 release in human PBMC cells relative to control; type: functional
PBMC [6] = test: Inhibition of PHA-induced IL4 release in human PBMC cells; type: functional, cell-based
How it was run: (§1)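 Primary human peripheral blood mononuclear cells were stimulated with LPS (IL-12p40, TNFα) or PHA (IFNγ, IL-2, IL-4). Cytokine release was measured with test compound, and clobetasol and dexamethasone were run in parallel as reference glucocorticoids.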

PBMC [7] = test: Inhibition of LPS-induced TNFalpha release in human PBMC cells relative to control; type: functional
PBMC [8] = test: Inhibition of LPS-induced IL12p40 release in human PBMC cells; type: functional, cell-based; how it was run: as §1
PBMC [9] = test: Inhibition of LPS-induced IL12p40 release in human PBMC cells relative to control; type: functional
PBMC [10] = test: Inhibition of PHA-induced IL2 release in human PBMC cells; type: functional, cell-based; how it was run: as §1
PBMC [11] = test: Inhibition of PHA-induced IL4 release in human PBMC cells relative to control; type: functional
PBMC [12] = test: Inhibition of LPS-induced TNFalpha release in human PBMC cells; type: functional, cell-based; how it was run: as §1
PBMC [13] = test: Inhibition of PHA-induced IFNgamma release in human PBMC cells relative to control; type: functional
PBMC [14] = test: Inhibition of PHA-induced IFNgamma release in human PBMC cells; type: functional, cell-based; how it was run: as §1
[15] = Mutagenicity in Salmonella typhimurium by Ames test; type: toxicity; settings: salmonella enterica subsp. enterica serovar typhimurium
[16] = Clearance in male Wistar rat blood at 1 mg/kg, iv; type: ADME, organism-based; settings: whole blood
[17] = Terminal half life in male Wistar rat blood at 1 mg/kg, iv; type: ADME, organism-based; settings: whole blood, read-out: beta t1/2 (converted)
[18] = Clearance in male Wistar rat plasma at 1 mg/kg, iv; type: ADME, organism-based
[19] = Volume of distribution at steady state in male Wistar rat blood at 1 mg/kg, iv; type: ADME, organism-based; settings: whole blood, read-out: Vdss

| logP [2] | EC50 [3] [nM] | IC50 (THP-1 [4]) [nM] | SMILES | Emax (THP-1 [1]) [%] | Emax (HeLa) [%] | also measured |
| --- | --- | --- | --- | --- | --- | --- |
| 3.8 | 1.58 | 0.2 | COC[C@@](O)([C@@H](Nc1cccc2nc(C)ccc12)c1ccc(OC)c(F)c1Cl)C(F)(F)F | 97 | 80 | – |
| – | 7.94 | 2.51 | C[C@@H]1C[C@H]2[C@@H]3CCC4=CC(=O)C=C[C@]4(C)[C@@]3(F)[C@@H](O)C[C@]2(C)[C@@]1(O)C(=O)CO [DEXAMETHASONE] | 100 | 100 | Efficacy (PBMC [5]): 100%; IC50 (PBMC [6]): 2.3 nM; Efficacy (PBMC [7]): 100%; IC50 (PBMC [8]): 4.3 nM; Efficacy (PBMC [9]): 100%; IC50 (PBMC [10]): 4.6 nM; Efficacy (PBMC [11]): 100%; IC50 (PBMC [12]): 6.4 nM; Efficacy (PBMC [13]): 100%; IC50 (PBMC [14]): 3.8 nM |
| 4.2 | 10 | 6.31 | CCSC[C@@](O)([C@@H](Nc1cccc2nc(C)ccc12)c1ccc(OC)cc1)C(F)(F)F | 86 | 70 | – |
| 4.6 | 10 | 2 | CCSC[C@@](O)([C@@H](Nc1cccc2nc(C)ccc12)c1cccc(F)c1OC)C(F)(F)F | 69 | 47 | – |

Further lines, the molecule ahead of its results:

| SMILES | logP [2] | EC50 [3] [nM] | IC50 (THP-1 [4]) [nM] | Emax (THP-1 [1]) [%] | Emax (HeLa) [%] | also measured |
| --- | --- | --- | --- | --- | --- | --- |
| Nc1cc(F)cc2[nH]c(=O)ccc12 | – | – | – | – | – | Activity [15]: Non-Toxic |
| COc1ccc([C@H](Nc2cc(F)cc3[nH]c(=O)ccc23)[C@](O)(CN(C)C)C(F)(F)F)c(Cl)c1F | 4.4 | 3.98 | 7.94 | 109 | 62 | – |
| COc1ccc([C@H](Nc2cc(F)cc3[nH]c(=O)ccc23)[C@](O)(CO)C(F)(F)F)c(Cl)c1F | 2.4 | 1 | 0.631 | 92 | 88 | clearance [16]: 100 mL/min/kg; half-life [17]: 2.9 h; clearance [18]: 113 mL/min/kg; Vd [19]: 18 L/kg |
| CCSC[C@@](O)([C@@H](Nc1cccc2nc(C)ccc12)c1ccc(OC)cc1F)C(F)(F)F | 4.4 | 5.01 | 5.01 | 85 | 63 | – |
| COc1ccc([C@H](Nc2cc(F)cc3[nH]c(=O)ccc23)[C@](O)(CSC)C(F)(F)F)c(Cl)c1F | 3.9 | 0.398 | 0.1 | 100 | 94 | – |
| CCOC[C@@](O)([C@@H](Nc1cc(F)cc2[nH]c(=O)ccc12)c1ccc(OC)c(F)c1Cl)C(F)(F)F | 3.8 | 1.58 | 0.794 | 99 | 91 | – |
| COc1ccc([C@H](Nc2cccc3nc(C)ccc23)[C@](O)(CC#N)C(F)(F)F)c(Cl)c1F | 3.4 | 1.58 | 1.26 | 83 | 80 | – |
| Nc1ccc(F)c2[nH]c(=O)ccc12 | – | – | – | – | – | Activity [15]: Toxic |
| Nc1c(F)ccc2[nH]c(=O)ccc12 | – | – | – | – | – | Activity [15]: Toxic |
